Experimental data from publication PMC4000071 (Journal of Toxicologic Pathology, 2014).

Columns and labels:
[1] = system: phospholipidosis (PLD); test: in vitro PLD screen; format: cell-based; settings: read-out: EC50 (phospholipogenic, in vitro); in vitro PLD screen; unpublished data
[2] = dog pharmacokinetics; format: in vivo
[3] = system: p-glycoprotein; settings: cited from earlier work
[4] = system: mitochondrial oxidative phosphorylation; test: mitochondrial oxidative phosphorylation inhibition; format: biochemical; settings: unpublished data
[5] = target: T1, adrenergic α1D receptor (Homo sapiens, UniProt P25100); test: secondary pharmacology screens, α1D; format: binding; settings: 10 µM
T1 sequence (P25100 1-572): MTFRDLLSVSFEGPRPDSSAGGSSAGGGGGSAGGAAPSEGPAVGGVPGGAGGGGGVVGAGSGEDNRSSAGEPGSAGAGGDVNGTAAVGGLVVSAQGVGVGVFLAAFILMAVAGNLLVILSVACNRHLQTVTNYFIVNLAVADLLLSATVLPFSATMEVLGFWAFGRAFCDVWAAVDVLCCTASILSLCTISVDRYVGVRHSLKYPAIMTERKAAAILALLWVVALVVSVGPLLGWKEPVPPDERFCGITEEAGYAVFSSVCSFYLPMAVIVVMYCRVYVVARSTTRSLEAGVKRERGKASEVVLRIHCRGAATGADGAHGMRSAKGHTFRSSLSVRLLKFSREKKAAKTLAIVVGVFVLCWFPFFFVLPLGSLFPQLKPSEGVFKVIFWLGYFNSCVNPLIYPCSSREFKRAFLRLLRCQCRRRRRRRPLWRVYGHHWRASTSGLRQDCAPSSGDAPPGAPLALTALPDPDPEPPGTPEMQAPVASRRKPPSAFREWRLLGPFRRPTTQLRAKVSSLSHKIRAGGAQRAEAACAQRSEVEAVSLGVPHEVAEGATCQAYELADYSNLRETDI

[6] = system: brain 5-HT1B receptors; settings: cited from earlier work
[7] = target: human 5-hydroxytryptamine 1B (serotonin, or 5-HT1B) receptor; settings: antagonist; cited from earlier work
[8] = man, 5 mg projected efficacious dose; cited from earlier work
[9] = target: 5-HT1B receptors in the rat cerebral cortex (Rattus norvegicus, UniProt P28564); test: 5-HT1B receptor binding in rat cerebral cortex
Sequence of 5-HT1B receptors in the rat cerebral cortex (P28564 whole entry): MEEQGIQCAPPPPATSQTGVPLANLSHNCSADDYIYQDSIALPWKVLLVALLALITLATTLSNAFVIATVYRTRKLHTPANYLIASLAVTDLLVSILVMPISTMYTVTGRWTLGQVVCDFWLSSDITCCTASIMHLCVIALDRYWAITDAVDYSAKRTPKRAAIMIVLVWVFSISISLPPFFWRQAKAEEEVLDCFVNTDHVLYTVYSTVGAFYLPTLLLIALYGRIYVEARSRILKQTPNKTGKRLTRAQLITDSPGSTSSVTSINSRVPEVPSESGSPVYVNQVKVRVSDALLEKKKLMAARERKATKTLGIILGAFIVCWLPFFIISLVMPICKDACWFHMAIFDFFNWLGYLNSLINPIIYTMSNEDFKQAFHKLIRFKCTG

[10] = rat systemic and brain exposure; format: in vivo; settings: 25 mg/kg/day (NOEL for neuropathology), unpublished results
[11] = system: beagle dogs; test: 1-month; format: in vivo
[12] = system: dogs; test: cardiovascular telemetry study in dogs; format: in vivo; settings: dog
[13] = system: rat; test: rat 1- and 3-month repeat dose toxicity; format: in vivo
[14] = 3-month toxicity study, toxicokinetics; format: in vivo, beagle dogs; settings: 30 mg/kg/day
Outline: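 Dogs received 7, 15 or 30 mg/kg/day by oral gavage for 3 months. Serial blood was drawn on Days 1, 23, 56 and 91, pre-dose and from 0.5 to 24 h post-dose. One decedent was sampled on Day 86 before euthanasia. Plasma drug was measured and tmax, Cmax, AUC and t1/2 were derived.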

[15] = system: beagle dogs; test: 1-month toxicity study, in-life, clinical pathology and pathology; format: in vivo; settings: dog
[16] = 1-month, 47 mg/kg/day, 4 affected dogs
[17] = 1-month, 47 mg/kg/day, Week 2 until end of dosing

For COc1cc2c(c(N3CCN(C)CC3)c1)O[C@@H](C(=O)Nc1ccc(N3CCOCC3)cc1)CC2 [AZD3783, (2R)-6-methoxy-8-(4-methylpiperazin-1-yl)-N-(4-morpholin-4-ylphenyl) chromane-2-carboxamide], the EC50 [1] was 164000 nM, the “steady state volume of distribution” value [2] was 4.3 L/kg and the plasma clearance ([2]; after IV dosing) was 18 mL/min/kg. For the same compound, the “F (oral)” value ([2]; oral dosing) was 58%, the p-glycoprotein substrate [3] was “not likely to be a p-glycoprotein substrate” and the “inhibition of mitochondrial oxidative phosphorylation” value [4] was “not a direct inhibitor”. For the same compound, the “binding to adrenergic α1D receptor” value [5] was “binds”, the “binding to brain 5-HT1B receptors (PET)” value ([6]; human subjects) was “bind dose-dependently” and the “receptor occupancy in brain region” value ([6]; man, 5 mg dose) was 50%. For the same compound, the Ki [7] was 12.5 nM, the “estimated AUC” value [8] was 0.383 µM·h and the Ki ([9]; rat cerebral cortex) was 51 nM. For the same compound, the “affinity lower than for the guinea pig or human 5-HT1B receptors” value ([9]; rat vs guinea pig or human) was “approximately 4 fold”, the AUC [10] was 84 µM·h and the brain microscopic findings ([11]; 2.3 mg/kg/day, 4 weeks) was “No treatment-related microscopic change in the brain”. For the same compound, the “brain microscopic findings, other three dogs” value ([11]; 47 mg/kg/day, 4 weeks) was “minimal to moderate foamy cytoplasmic vacuolation of neurons”, the mortality ([11]; a male in the 47 mg/kg/day group, severe clinical signs) was “euthanized on Day 20” and the “brain microscopic findings, decedant” value ([11]; male, 47 mg/kg/day, euthanized Day 20) was “neuronal degeneration and necrosis microscopically, accompanied by minimal gliosis in the medulla oblongata”. For the same compound, the brain microscopic findings ([11]; two dogs, 14 mg/kg/day, 4 weeks) was “minimal granular, yellowish pigmentation in the cytoplasm of neurons in the medulla oblongata”, the “cardiovascular effect (telemetry)” value ([12]; 14 mg/kg/day) was “no effect” and the “cardiovascular effect (telemetry)” value ([12]; 47 mg/kg) was “modest tachycarda with decrease in blood pressure”. For the same compound, the PLD [13] was “caused generalized PLD”, the nervous tissue pathology ([13]; 1 month, 126 mg/kg/day) was “minimal neuronal vacuolation in the DRG and brain stem” and the “nervous tissue pathology (DRG, brain stem, spinal cord)” value ([13]; 3 months, 100 mg/kg/day, unpublished results) was “minimal to slight neuronal vacuolation with eosinophilic deposits”. The plasma concentration ([14]; decedent female, prior to euthanasia on Day 86) was 17 µM, the “exposure relative to predicted therapeutic exposure” value ([14]; dog, 3-month study) was 350 fold and the ECG ([15]; 1-month) was “no treatment-related effect on ECG”. The “pathological findings in spinal cord or any CNS tissues” value (“pathological findings” for short) ([15]; 1-month, 2.3 mg/kg/day) was “no pathological findings”, the “pathological findings” value ([15]; 1-month, 14 mg/kg/day) was “no pathological findings” and the “dogs with mild to marked increases in liver enzymes (incidence)” value ([15]; 1-month, 47 mg/kg/day) was 4 of 12. The “electron microscopy of liver and gallbladder” value ([15]; 1-month, 47 mg/kg/day) was “lamellar bodies consistent with PLD”, the liver microscopic findings ([15]; 1-month, 47 mg/kg/day) was “inflammatory cell infiltration, degenerative and necrotic changes in the centrilobular region and moderate pigments in histiocytes” and the “lymphoid tissues microscopic findings” value ([15]; 1-month, 47 mg/kg/day) was “increased incidence and severity of lymphocytolysis”. For the same compound, the “ALT increase in affected dogs” value [15, 16] was “up to 17 fold vs. pretest”, the “Aspartate aminotransferase (AST) increase in affected dogs” value [15, 16] was “up to 7 fold vs. pretest” and the “GLDH increase in affected dogs” value [15, 16] was “up to 37 fold vs. pretest”. For the same compound, the “alanine aminotransferase (ALT) group mean elevation” value [15, 17] was “approximately 3 fold”, the “glutamate dehydrogenase (GLDH) group mean elevation” value [15, 17] was ~7 fold and the mortality ([15]; 1-month, 2.3, 14, 47 mg/kg/day) was “All animals survived to scheduled necropsy”. For the same compound, the ophthalmology observations ([15]; 1-month, all doses) was “No treatment-related observations were seen in the eyes of any dog”, the platelet counts increase ([15]; 1-month, females, 47 mg/kg/day) was 24–52% and the platelet counts increase ([15]; 1-month, males, 47 mg/kg/day) was 10–15%. For the same compound, the “pathological findings” value ([15]; recovery animals previously dosed at 47 mg/kg/day) was “no pathological findings”.
